ChEMBL document CHEMBL1127604 (J Med Chem, 1994)

Tests used:
[1] = molecular target: T1, 5-hydroxytryptamine receptor 1D (Rattus norvegicus, UniProt P28565); assay: Inhibition of forskolin stimulated adenylate cyclase at 5-hydroxytryptamine 1D receptor; assay type: functional
[2] = Selectivity value is the ratio between EC50 values of 5-HT1A and 5-HT1D receptors
[3] = molecular target: T2, 5-hydroxytryptamine receptor 1A (Rattus norvegicus, UniProt P19327); assay: Binding affinity was measured against serotonin 5-hydroxytryptamine 1A receptor
T2 sequence (P19327 whole entry): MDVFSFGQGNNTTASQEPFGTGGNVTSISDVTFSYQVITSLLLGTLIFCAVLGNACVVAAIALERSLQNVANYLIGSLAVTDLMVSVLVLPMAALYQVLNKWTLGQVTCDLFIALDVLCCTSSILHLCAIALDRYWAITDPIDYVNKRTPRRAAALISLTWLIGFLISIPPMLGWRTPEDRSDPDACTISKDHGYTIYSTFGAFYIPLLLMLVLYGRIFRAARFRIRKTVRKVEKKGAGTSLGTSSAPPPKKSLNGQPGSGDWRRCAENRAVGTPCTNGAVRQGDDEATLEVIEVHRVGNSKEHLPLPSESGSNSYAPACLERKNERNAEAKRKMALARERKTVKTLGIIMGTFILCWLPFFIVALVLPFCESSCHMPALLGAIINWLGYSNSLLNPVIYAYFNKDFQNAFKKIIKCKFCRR
Summary of the method: (§1)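 Radioligand binding at 5-HT1A and 5-HT1D receptors, run by the group's earlier published protocol. Each value is the arithmetic mean of at least three independent determinations.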

[4] = Selectivity value is the ratio between IC50 values of 5-HT1A and 5-HT1D receptors
[5] = molecular target: T1, 5-hydroxytryptamine receptor 1D; assay: Binding affinity was measured against serotonin 5-hydroxytryptamine 1D receptor; summary of the method: as §1
[6] = molecular target: T2, 5-hydroxytryptamine receptor 1A; assay: Inhibition of forskolin stimulated adenylate cyclase at 5-hydroxytryptamine 1A receptor; assay type: functional

T1 sequence (P28565 whole entry): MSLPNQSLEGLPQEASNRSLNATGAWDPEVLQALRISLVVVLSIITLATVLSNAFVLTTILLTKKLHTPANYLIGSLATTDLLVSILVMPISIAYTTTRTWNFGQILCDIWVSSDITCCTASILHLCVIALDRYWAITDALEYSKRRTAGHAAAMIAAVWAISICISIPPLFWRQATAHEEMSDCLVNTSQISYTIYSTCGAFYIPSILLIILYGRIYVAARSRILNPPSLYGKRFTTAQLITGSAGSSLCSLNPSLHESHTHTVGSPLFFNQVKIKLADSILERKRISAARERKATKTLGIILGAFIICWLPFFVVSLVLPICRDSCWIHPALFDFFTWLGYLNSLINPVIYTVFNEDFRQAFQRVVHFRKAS

Row | SMILES | EC50 [1] [µM] | Selectivity [2] | IC50 [3] [µM] | Selectivity [4] | IC50 [5] [µM] | EC50 [6] [µM]
1 | CN1CCC[C@@H]1Cc1c[nH]c2ccc(Nc3ncccc3[N+](=O)[O-])cc12 | 0.0013 | 36 | 0.033 | 11 | 0.0031 | 0.047
2 | CN1CCC(c2c[nH]c3ccc(Nc4ncccc4[N+](=O)[O-])cc23)C1 (stereo unspecified) | 0.002 | 440 | 0.32 | 21 | 0.015 | 0.885
3 | O=[N+]([O-])c1cccnc1Nc1ccc2[nH]cc(C[C@H]3CCCN3)c2c1 | 0.0013 | 170 | 0.12 | 19 | 0.0062 | 0.22
4 | CN(C)CCc1c[nH]c2ccc(Nc3ncccc3[N+](=O)[O-])cc12 | 0.002 | 85 | 0.073 | 7 | 0.01 | 0.17
5 | CNS(=O)(=O)Cc1ccc2[nH]cc(CCN(C)C)c2c1 |  |  | 0.64 |  |  | 1.3
